Bioassay records deposited in PubChem BioAssay by The Scripps Research Institute Molecular Screening Center.
Shown are actives, neighbours in structure and some others; about 1.8% of the full set was active somewhere.
mABHD4 FP: ABHD4 (mouse) inhibition, primary FP screen. inhibition, % at 8.92 µM. purified mABHD4, FP-Rh probe fluorescence polarization. 370,000 tested, 0.54% active. Q8VD66;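 active = inhibition exceeding the mean over every tested compound plus 3 SD, cut at about 30% in these data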;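 note: 0% = plate median of compound wells and 100% = S159A mutant with DMSO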
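Assay system: mouse ABHD4 enzyme, wild type / Also added: fluorescent activity-based probe FP-Rh / Doses: single nominal dose of 8.92 µM, 0.89% DMSO final / Timing: 45 min compound pre-incubation plus 60 min probe step, 25 °C / Signal: FP readout, ex 525 nm / em 598 nm / Control set: S159A mutant/DMSO as 100%, compound-well median as 0%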
Tn7 DDE FP: inhibitors of Tn7 peptide binding to human fibrin DD(E); P02675; FP displacement of FITC-Tn7 peptide from fibrin DD(E); 0% = median of compound wells per plate; inhibition, % at 8.3 µM; 370,000 tested, 0.13% active; AID 720508;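 active = inhibition above the mean of compounds falling within the control limits plus 3 SD of them, cut at about 14% in these data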;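 note: 0% = plate median of compound wells and 100% = 10 µM Aha-Tn7 peptide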
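Assay system: human fibrin DD(E). Input: DD(E) 2 µM final. Medium: Tris buffer with calcium and detergent, pH 7.8. Compound dosing: single point at 8.3 µM. Timing: 10 min plus 3 h, room temperature. Technique: fluorescence polarization of the labelled Tn7 tracer. Read-out: percent inhibition. Replicates: singlicate testing.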
SIAE primary: human SIAE inhibition, primary screen; Q9HAT2; SIAE FP-Rh probe binding, fluorescence polarization; inhibition, % at 9.66 µM; 370,000 tested, 0.69% active; AID 1053197;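 active = inhibition above a cutoff: mean of compounds within the control limits plus 3 SD of those, cut at about 17% in these data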;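 note: 0% = plate median of compound wells and 100% = probe without SIAE protein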
Tn6 DDE FP: disrupts Tn6 cyclic peptide binding to fibrin D-Dimer-E complex | Fibrin DD(E) TRITC-Tn6 fluorescence polarization displacement | inhibition, % at 8.3 µM | P02675 | 370,000 tested, 0.21% active;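 active = inhibition above a per-campaign cutoff: mean of compounds within control limits plus 3 SD, cut at about 15% in these data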;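 note: 0% = median of all compound wells on the plate and 100% = blocking peptide control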
TCR CD3 inh: human TCR-CD3 binding inhibition. TAMRA-labeled TCR probe fluorescence, biochemical. 360,000 tested, 0.37% active. inhibition, % at 9.4 µM. AID 651800;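 note: recombinant mutant TCR 2C K166C tagged with TAMRA read by polarization; 0% = receptor in buffer alone and 100% = receptor with positive control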
HTRA1 inhibitor: inhibitors of human serine peptidase HTRA1; Q92743; recombinant HTRA1, FP-rhodamine activity-based probe, fluorescence polarization; inhibition, % at 5.96 µM; 340,000 tested, 0.5% active; AID 504803; in the data active = inhibition above about 36%;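 note: 0% = enzyme with DMSO and 100% = wells lacking enzyme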
Target sequence (Q92743 whole entry, looked up): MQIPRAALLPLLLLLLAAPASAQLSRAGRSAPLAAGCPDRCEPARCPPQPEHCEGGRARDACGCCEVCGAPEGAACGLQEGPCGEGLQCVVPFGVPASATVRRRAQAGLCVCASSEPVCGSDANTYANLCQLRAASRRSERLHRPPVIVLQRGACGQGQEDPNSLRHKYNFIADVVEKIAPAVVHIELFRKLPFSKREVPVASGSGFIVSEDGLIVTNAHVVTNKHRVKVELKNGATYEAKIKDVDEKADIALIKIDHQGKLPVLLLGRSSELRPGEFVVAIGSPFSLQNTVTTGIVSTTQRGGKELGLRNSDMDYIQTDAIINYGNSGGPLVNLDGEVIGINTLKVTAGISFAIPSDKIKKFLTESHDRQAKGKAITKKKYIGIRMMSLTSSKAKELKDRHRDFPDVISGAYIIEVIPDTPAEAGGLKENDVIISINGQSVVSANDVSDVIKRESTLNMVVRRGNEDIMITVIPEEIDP
HTRA1 conf: confirmation of human HTRA1 inhibitors | recombinant HTRA1, FP-rhodamine activity-based probe, fluorescence polarization | 1,600 tested, 66% active | shares compounds with HTRA1 inhibitor | inhibition, % at 5.96 µM;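 active = mean inhibition over three repeats above a set limit taken from the earlier primary screen, cut at about 37% in these data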;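 note: 0% = HTRA1 with DMSO and 100% = wells lacking HTRA1; inhibitors block probe binding so polarization drops and inhibition rises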
BSA probe FL: BSA probe counter-screen for TCR-CD3 inhibitors | shares compounds with TCR CD3 inh | TAMRA-labeled BSA probe fluorescence counterscreen | inhibition, % at 9.4 µM | 1,200 tested, 10% active; in the data active = inhibition above about 23%;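 note: 0% = buffer low control and 100% = reference high control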
TCR-CD3 conf: TCR-CD3 interaction inhibition, confirmation. TAMRA-labeled TCR probe fluorescence binding assay. shares compounds with TCR CD3 inh. inhibition, % at 9.4 µM. 1,200 tested, 48% active. AID 652036
Tn6 DDE ctr: counter-screen hit for Tn6 peptide-fibrin DD(E) binding disruption; shares compounds with Tn6 DDE FP; TRITC-Tn6 fluorescence polarization displacement; 0% = median of compound wells, not DMSO; inhibition, % at 8.3 µM; 680 tested, 2% active;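 active = inhibition above the mean of test compounds lying between the control limits plus 3 SD of those, cut at about 14% in these data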;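 note: 0% = median of compound wells and 100% = wells with Aha-Tn7 blocking peptide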
Tn6 DDE conf: confirmation of inhibitors of Tn6 binding to human fibrin DD(E); inhibition, % at 8.3 µM; shares compounds with Tn6 DDE FP; 680 tested, 10% active; FP displacement of TRITC-Tn6 peptide from DD(E); 0% = per-plate median of test wells;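 active = inhibition above the mean of compounds lying within the control limits plus 3 SD, cut at about 16% in these data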;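 note: 100% = high control wells holding a competing inhibitor peptide at 10 µM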
ABHD4 confirm: confirmation of mouse ABHD4 inhibitors. shares compounds with mABHD4 FP. 1,800 tested, 55% active. purified mABHD4, FP-Rh probe fluorescence polarization. inhibition, % at 8.92 µM. AID 720658;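 active = mean inhibition across replicates above the hit cutoff set in the primary screen, cut at about 30% in these data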;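 note: 0% = wild-type ABHD4 with DMSO and 100% = catalytically dead S159A mutant with DMSO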
SIAE confirm: confirmation of human SIAE inhibitors; SIAE FP-Rh activity-based probe, fluorescence polarization; inhibition, % at 9.66 µM; 2,300 tested, 13% active; shares compounds with SIAE primary;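 active = mean inhibition of the replicates above the hit cutoff set in the primary screen, cut at about 17% in these data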;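 note: 0% = SIAE with DMSO and probe and 100% = probe without SIAE; inhibitors lower polarization as more probe stays unbound to SIAE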
Starred values were filed as active, the others as inactive; / = no result shown. Cut-off read from the data, not from the text of the source, unless noted: active = inhibition above about 19%; inactive = the rest.

SMILES	mABHD4 FP	Tn7 DDE FP	SIAE primary	Tn6 DDE FP	TCR CD3 inh	HTRA1 inhibitor	HTRA1 conf	BSA probe FL	TCR-CD3 conf	ABHD4 confirm	SIAE confirm	others
C=CCn1cc(/C=N/Nc2nc3ccccc3[nH]2)c2ccccc21	25	-3	56*	-15	-1	41*	42*	/	/	/	53*
COc1ccccc1/C=C/C(=O)Nc1cccnc1Cl	5	10	-6	3	0	-2	/	/	/	/	/
CCn1c(=O)cc(SCC(=O)Nc2ccc3c(c2)OCO3)c2ccccc21	/	/	/	/	/	-6	/	/	/	/	/
CCOC(=O)N1C(=O)C[C@](Sc2ccc(OC)cc2)(C(=O)N2CCCC2)[C@H]1c1ccc(OC)cc1	-2	7	13	2	/	/	/	/	/	/	/
CCCCNS(=O)(=O)/C=C/c1ccc(F)cc1CNC(=O)OC(C)(C)C	-3	8	3	4	/	/	/	/	/	/	/
CC(CCN1CCC(C(O)(c2ccccc2)c2ccccc2)CC1)Oc1cccc(Br)c1 (stereo not drawn)	15	-3	2	0	/	/	/	/	/	/	/
O=C(O)[C@@H]1[C@H]2C[C@H]3c4[nH]c5ccccc5c4CCN3C[C@@H]2CC[C@@H]1O	39*	-1	24*	13	46*	45*	7	8	5	32*	15
CN(C)c1ccc2nc3ccc(=O)cc-3sc2c1	113*	3	82*	146*	145*	58*	79*	123*	103*	56*	68*	Tn6 DDE ctr=-7;Tn6 DDE conf=70*
COC(=O)C1CN(Cc2cn(Cc3ccc(F)cc3)nn2)CCS(=O)(=O)N1Cc1ccc(OC)cc1 (stereo not drawn)	3	-3	0	-3	/	/	/	/	/	/	/
Cc1ccc2[nH]c(C)c(/C=N/Nc3nc4ccccc4s3)c2c1	31*	-3	41*	-9	3	49*	53*	/	/	43*	17
O=C(CSc1nnc(COc2ccccc2)n1-c1ccc(Cl)cc1)Nc1ccc2c(c1)OCCO2	-12	-1	-1	-4	/	/	/	/	/	/	/
C=CCn1c(SCC(=O)c2ccc(OC)cc2)nnc1-c1cc2cccc(OC)c2o1	4	-8	-5	-3	-1	0	/	/	/	/	/
CCCCC(=Nc1ccc(N)cc1)C1=C(O)C(C(=O)OC)C(C)(C)CC1=O (stereo not drawn)	72*	4	44*	121*	50*	64*	9	14	9	16	8	Tn6 DDE ctr=-4;Tn6 DDE conf=9
O=[N+]([O-])c1cc(CN2CCN(c3cccc(C(F)(F)F)c3)CC2)c2cccnc2c1O	15	-1	6	-11	4	/	/	/	/	/	/
O=C(N/N=C/c1ccc(O)c(O)c1)c1ccc(CSc2cccc3cccnc23)cc1	23	-9	42*	-11	16	57*	85*	/	/	/	16
CCOC(=O)c1cc2c(=Cc3ccc(N(C)C)cc3)c3ccccc3n2[n+]1C	-68	-2	-45	22*	-22	46*	2	/	/	/	/	Tn6 DDE ctr=6;Tn6 DDE conf=-15
